# Screening results (PubChem BioAssay)
# Sampled rows, rich in hits. Any-hit rate of the full collection: about 2.3%.
# TRPC4 agonist: opens the mouse TRPC4 cation channel | Q9QUQ5 | HEK293 TRPC4beta/mu-opioid, Fluo4 calcium fluorescence; stronger effect = higher value | B-score at 10 µM | 0.49% of 310,000 active | AID 2237;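 active = B-score above 5 SD of library B-scores, and initial fluorescence ratio not above library mean plus 5 SD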;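 note: positive B-score marks a calcium rise read as TRPC4 activation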
#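 Test system: HEK293 cells stably co-expressing mouse TRPC4beta and mu-opioid receptor | Schedule: Fluo4 dye loading 45 min at room temperature, 110 s recording | Measured by: Kinetic Fluo4 calcium fluorescence, 5 s baseline at 1 Hz | Evaluation: B score of integrated ratio | Controls: Buffer (low) and maximal DAMGO (high)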
# TRPC4 PAM: TRPC4 (mouse) allosteric potentiation. 0.42% of 310,000 active. B-score at 10 µM. HEK293 TRPC4beta/mu-opioid, DAMGO EC20, Fluo-4 Ca2+ flux; stronger effect = higher value. Q9QUQ5;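 active = B-score of calcium response area above 5 SD of library B-scores, with initial fluorescence ratio within 5 SD of library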;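 note: B-score of integrated fluorescence ratio over time as area under calcium response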
# TRPC6 act: activates the mouse TRPC6 cation channel; B-score at 10 µM; AID 2550; 0.13% of 310,000 active; HEK293-TRPC6 membrane potential dye fluorescence; stronger effect = higher value; Q61143;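 active = B-score of the integrated fluorescence ratio above library mean plus 3 SD, and starting fluorescence ratio within library mean plus 5 SD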;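 note: higher score means more depolarization so channel activation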
# Target sequence (Q61143 whole entry, looked up): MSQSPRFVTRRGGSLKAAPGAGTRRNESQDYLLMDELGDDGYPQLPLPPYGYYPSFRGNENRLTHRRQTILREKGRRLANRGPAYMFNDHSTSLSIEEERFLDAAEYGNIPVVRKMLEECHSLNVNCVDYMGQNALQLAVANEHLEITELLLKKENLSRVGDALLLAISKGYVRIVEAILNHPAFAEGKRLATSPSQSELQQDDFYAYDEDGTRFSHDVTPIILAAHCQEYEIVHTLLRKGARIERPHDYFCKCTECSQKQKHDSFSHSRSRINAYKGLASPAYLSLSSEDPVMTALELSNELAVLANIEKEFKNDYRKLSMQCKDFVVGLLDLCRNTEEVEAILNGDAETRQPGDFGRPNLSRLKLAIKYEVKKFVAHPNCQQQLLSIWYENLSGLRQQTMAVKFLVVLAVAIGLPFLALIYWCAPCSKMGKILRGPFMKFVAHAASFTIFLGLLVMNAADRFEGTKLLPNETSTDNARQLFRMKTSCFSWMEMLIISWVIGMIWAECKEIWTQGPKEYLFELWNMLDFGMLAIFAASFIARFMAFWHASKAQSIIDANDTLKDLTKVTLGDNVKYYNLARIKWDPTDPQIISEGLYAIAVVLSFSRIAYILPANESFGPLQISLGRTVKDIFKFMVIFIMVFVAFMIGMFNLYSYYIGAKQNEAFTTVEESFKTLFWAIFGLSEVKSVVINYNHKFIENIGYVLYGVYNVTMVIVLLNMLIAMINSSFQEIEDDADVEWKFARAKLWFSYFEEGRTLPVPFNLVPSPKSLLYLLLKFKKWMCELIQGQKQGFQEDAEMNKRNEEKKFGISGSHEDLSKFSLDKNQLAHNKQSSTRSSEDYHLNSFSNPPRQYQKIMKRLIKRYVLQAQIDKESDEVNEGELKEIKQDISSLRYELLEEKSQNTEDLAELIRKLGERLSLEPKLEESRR
# TRPC4 block: blocks the mouse TRPC4 cation channel; AID 2247; Q9QUQ5; B-score at 10 µM; HEK293 TRPC4beta/mu-opioid, DAMGO-evoked Fluo4 calcium flux; stronger effect = lower value; 0.39% of 300,000 active;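 active = B-score over 3 SD under the library average, no early fluorescence shift, positive overall ratio signal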
#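 Assay system: TRPC4beta/mu-opioid receptor HEK293 cell line; compound dosing: single concentration per test compound; detection: Fluo4 Ca2+ flux fluorescence; evaluation: per-well B score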
# TRPC6 inhibitor: inhibitors of mouse TRPC6 channel | HEK293-TRPC6, membrane potential dye, ACh-evoked depolarization; stronger effect = lower value | B-score at 10 µM | 1.1% of 310,000 active | AID 2553;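 active = B-score under library mean minus 3 SD, initial fluorescence not abnormally high, positive integrated signal ratio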;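 note: B-score derived from integrated fluorescence ratio over the kinetic read; more negative B-score means stronger inhibition of depolarization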
# Numbers without * were called inactive; i = inactive; . = no result shown.
SMILES,TRPC4 agonist,TRPC4 PAM,TRPC6 act,TRPC4 block,TRPC6 inhibitor
O=C(O)c1ccc(CN2C(=O)CSC2=S)cc1,i,i,i,i,i
COc1cc2ccccc2cc1C(=O)NCC(c1cccs1)N(C)C (stereo unspecified),179*,i,i,i,i
Cc1cccn2c(=O)c3cc(C(=O)NCC4CCCO4)c(=N)n(CC4CCCO4)c3nc12 (stereo unspecified),i,i,i,i,i
CCCCN(CC)CCNc1c(N2CCN(C(=O)OCC)CC2)c(=O)c1=O,124*,i,i,.,i
CCC1CCCCN1Cc1nc2c(c(=O)n(C)c(=O)n2C)n1CCCc1ccccc1 (stereo unspecified),i,i,i,i,i
COc1ccc(Cl)cc1NC(=O)NCC1CCN(Cc2cc(C)ccc2C)CC1,i,i,i,i,i
CC(=O)Nc1cccc(C(=O)OC(C(=O)c2ccc(C)cc2)c2ccccc2)c1 (stereo unspecified),i,17*,i,i,i
Cc1cccc(CCN(C(=O)c2snc(C(N)=O)c2N)C(C(=O)NCC2CCCO2)c2ccc(F)cc2)c1 (stereo unspecified),i,i,i,-7*,i
O=S(=O)(/N=C(/Nc1ccc(F)cc1F)c1ccccc1)c1ccc(Br)cc1,i,i,i,i,i
COc1ccc(-c2cc(C(F)(F)F)c3c(N)c(C(=O)NCCSC)sc3n2)cc1,i,i,i,i,i
Cc1ccccc1Nc1nc(NCc2ccco2)c2ccccc2n1,49*,i,i,-9*,-5.8*
COc1cc(OC)c(CN2CCC(Cc3ccccc3)CC2)cc1Br,108*,i,i,i,i
CCOC(=O)c1cc(C)[nH]c1C,i,i,i,i,i
Cc1cc2nnc(SCC(=O)NC3CCCCC3)n2c(N)n1,i,i,i,i,i
Cc1ccc(CNC(=O)C2CCC(=O)N(C3CC3)C2)cc1 (stereo unspecified),i,i,i,i,i
Cc1nnc(SCC(=O)NNC(=O)C(C)C)[nH]c1=O,i,i,i,i,i
COc1ccccc1N(CC(=O)Nc1ccc2c(c1)OCCO2)S(=O)(=O)c1ccc(C)cc1,i,i,i,i,i
COc1ccccc1N1CCN(C(=O)c2sc3nc(C)nc(N4CCN(c5ccccn5)CC4)c3c2C)CC1,i,i,i,-7*,i
O=C(NC(=S)NNC(=O)c1ccccc1[N+](=O)[O-])c1ccc(Br)cc1,142*,i,i,i,i
CCC(=O)c1cc2c(C)cc(=O)oc2c(C)c1OC(=O)C(C)C,i,i,i,-6*,i
Cc1[nH]c2ccccc2c1C(=O)CSc1ccc(Cl)cc1,i,i,i,i,i
CCCn1c(CN2CCN(c3cccc(Cl)c3)CC2)nc2c1c(=O)n(C)c(=O)n2C,i,12*,i,i,i
CCCCN1C(=O)C(=Nc2cccc3cnccc23)c2ccccc21,i,20*,i,i,i
O=C(C1COc2ccccc2O1)N1CCN(c2ccccc2Cl)CC1 (stereo unspecified),i,i,i,i,i
Oc1cccc(CCC2CCCCN2Cc2cn[nH]c2-c2ccc3c(c2)OCO3)c1 (stereo unspecified),43*,i,i,i,i
CCOC(=O)c1ccc(NC(=O)N2CCN(c3cccc(OC)c3)CC2)cc1,i,i,i,i,i
O=c1c2c(-c3ccccc3)csc2ncn1/N=C/c1cccc([N+](=O)[O-])c1O,68*,i,i,-8*,i
Cc1oc(C(C)(C)C)cc1C(=O)Nc1cccc(C(=O)O)c1,i,i,i,i,i
COc1ccc(N(C(=O)c2ccco2)C(C(=O)NC2CCCC2)c2cc(OC)c(OC)c(OC)c2)cc1 (stereo unspecified),i,i,i,i,i
Cc1ccc(NC(=S)NC(=O)c2sc3ccccc3c2Cl)c(C(=O)O)c1,i,i,i,-6*,i
